In brackets after ≈: the same amount, converted by molar mass.
Legend:
Candida albicans [1] = test: Antimicrobial activity against Candida albicans ATCC 24433 by broth microdilution method; type: functional
In short: (§1)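 MICs were determined by NCCLS-guideline broth microdilution in RPMI1640 medium at 35 °C against Candida strains.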

Candida albicans [2] = test: Antimicrobial activity against Candida albicans SANK 51486 by broth microdilution method; type: functional; in short: as §1
Candida albicans [3] = test: Antimicrobial activity against Candida albicans TIMM 3164 by broth microdilution method; type: functional; in short: as §1
Candida albicans [4] = test: Antimicrobial activity against Candida albicans ATCC 64550 by broth microdilution method; type: functional; in short: as §1
Candida parapsilosis = test: Antimicrobial activity against Candida parapsilosis ATCC 90018 by broth microdilution method; type: functional; details: Lodderomyces parapsilosis; in short: as §1
Nakaseomyces glabratus = test: Antimicrobial activity against Candida glabrata ATCC 90030 by broth microdilution method; type: functional; in short: as §1
Pichia kudriavzevii = test: Antimicrobial activity against Candida krusei ATCC 6258 by broth microdilution method; type: functional; in short: as §1
Candida tropicalis = test: Antimicrobial activity against Candida tropicalis ATCC 750 by broth microdilution method; type: functional; in short: as §1
Cryptococcus neoformans = test: Antimicrobial activity against Cryptococcus neoformans TIMM 1855 by broth microdilution method; type: functional
In short: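 NCCLS broth microdilution MIC determination at 35 °C for Cryptococcus neoformans.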

Aspergillus fumigatus [5] = test: Antimicrobial activity against Aspergillus fumigatus SANK 10569 by broth microdilution method; type: functional
In short: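 Broth microdilution following NCCLS guidelines. Aspergillus strains incubated at 30 °C in RPMI1640 medium. The MIC was read as the endpoint.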

Candida albicans [6] = test: Antimicrobial activity against Candida albicans 427 infected ddY mouse assessed as survival at 20 mg/kg, po administered after 1 hr, 4 hrs, 24 hrs of infection; type: functional
In short: (§2)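 ddY mice (n = 10) infected systemically by intravenous injection of C. albicans 427, 5.5 × 10⁶ CFU/mouse. Treatment 20 mg/kg/administration, given 1, 4 and 24 h after infection, orally or ip as per line. Survival recorded 21 days after administration.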

Candida albicans [7] = test: Antimicrobial activity against Candida albicans 427 infected ddY mouse assessed as survival at 20 mg/kg, ip administered after 1 hr, 4 hrs, 24 hrs of infection; type: functional; details: route intraperitoneal; in short: as §2
Mus musculus = test: Toxicity in ddY mouse at 500 mg/kg, po once daily for 4 days; details: in vivo, 96 h
Aspergillus flavus = test: Antimicrobial activity against Aspergillus flavus SANK 18497 by broth microdilution method
Aspergillus fumigatus [8] = test: Antimicrobial activity against Aspergillus fumigatus ATCC 26430 by broth microdilution method
Candida albicans [9] = test: Antimicrobial activity against Candida albicans 427 infected ddY mouse assessed as survival rate at 20 mg/kg, po administered after 1 hr, 4 hrs, 24 hrs of infection; type: functional; in short: as §2

Row | SMILES | MIC (Candida albicans [1]) [µg/mL] | MIC (Candida albicans [2]) [µg/mL] | MIC (Candida albicans [3]) [µg/mL] | MIC (Candida albicans [4]) [µg/mL] | MIC (Candida parapsilosis) [µg/mL] | MIC (Nakaseomyces glabratus) [µg/mL] | MIC (Pichia kudriavzevii) [µg/mL] | MIC (Candida tropicalis) [µg/mL] | MIC (Cryptococcus neoformans) [µg/mL] | MIC (Aspergillus fumigatus [5]) [µg/mL] | Survival (Candida albicans [6]) [days] | Survival (Candida albicans [7]) [days] | Activity (Mus musculus) | MIC (Aspergillus flavus) [µg/mL] | MIC (Aspergillus fumigatus [8]) [µg/mL] | Activity (Candida albicans [9]) [%]
1 | C[C@@H](C[C@H]1CO[C@H](/C=C/C=C/c2ccc(C(F)(F)F)cc2)OC1)[C@](O)(Cn1cncn1)c1ccc(F)cc1F.O=C(O)C(=O)O | 0.016 | ≤ 0.008 | 0.016 | 0.5 | 0.031 | 1 | 0.063 | 0.125 | 0.016 | 0.125 | 21 | 21 | Non-toxic | 0.5 | 0.125 | –
2 | C[C@@H](S[C@H]1CO[C@H](c2ccc(C(F)(F)F)cc2)OC1)[C@](O)(Cn1cncn1)c1ccc(F)cc1F | 0.016 (≈ 0.031 µM) | ≤ 0.008 | 0.063 (≈ 0.122 µM) | 1 (≈ 1.94 µM) | 0.031 (≈ 0.0601 µM) | 1 (≈ 1.94 µM) | 0.25 (≈ 0.485 µM) | 0.5 (≈ 0.97 µM) | 0.031 (≈ 0.0601 µM) | 1 (≈ 1.94 µM) | – | – | – | 2 (≈ 3.88 µM) | 1 (≈ 1.94 µM) | –
3 | OC(Cn1cncn1)(Cn1cncn1)c1ccc(F)cc1F [FLUCONAZOLE] | 0.5 (≈ 1.63 µM) | 0.25 (≈ 0.816 µM) | > 4 | > 4 | 0.5 (≈ 1.63 µM) | > 4 | > 4 | 2 (≈ 6.53 µM) | > 4 | > 4 | – | – | – | > 4 | > 4 | 60
4 | C[C@@H](C[C@H]1CO[C@H](c2ccc(C(F)(F)F)cc2)OC1)[C@](O)(Cn1cncn1)c1ccc(F)cc1F.O=C(O)C(=O)O | 0.016 | ≤ 0.008 | 0.016 | 0.5 | 0.016 | 1 | 0.125 | 0.125 | 0.031 | 0.25 | – | – | – | 1 | 0.25 | –
5 | C[C@@H](C[C@H]1CO[C@H](/C=C/c2ccc(C(F)(F)F)cc2)OC1)[C@](O)(Cn1cncn1)c1ccc(F)cc1F.O=C(O)C(=O)O | 0.031 | ≤ 0.008 | 0.016 | 1 | 0.031 | 1 | 0.063 | 0.125 | 0.016 | 0.25 | – | – | – | 0.5 | 0.25 | –
6 | C[C@@H](S[C@H]1CO[C@H](/C=C/C=C/C=C/c2ccc(C(F)(F)F)cc2)OC1)[C@](O)(Cn1cncn1)c1ccc(F)cc1F.O=C(O)C(=O)O | 0.25 | 0.031 | 1 | > 4 | 0.25 | > 4 | 1 | 2 | 0.5 | 2 | – | – | – | 4 | 2 | –
7 | C[C@@H](S[C@H]1CO[C@H](/C=C/C=C/c2ccc(C(F)(F)F)cc2)OC1)[C@](O)(Cn1cncn1)c1ccc(F)cc1F.O=C(O)C(=O)O | 0.125 | 0.016 | 0.125 | 1 | 0.063 | 1 | 0.25 | 0.125 | 0.016 | 0.25 | – | – | – | 0.5 | 0.25 | –
8 | CCC(C)n1ncn(-c2ccc(N3CCN(c4ccc(OCC5COC(Cn6cncn6)(c6ccc(Cl)cc6Cl)O5)cc4)CC3)cc2)c1=O (centres undefined) [ITRACONAZOLE] | 0.125 (≈ 0.177 µM) | 0.031 (≈ 0.0439 µM) | 0.25 (≈ 0.354 µM) | 1 (≈ 1.42 µM) | 0.125 (≈ 0.177 µM) | 1 (≈ 1.42 µM) | 0.5 (≈ 0.709 µM) | 0.5 (≈ 0.709 µM) | 0.25 (≈ 0.354 µM) | 0.25 (≈ 0.354 µM) | – | – | – | 0.5 (≈ 0.709 µM) | 0.25 (≈ 0.354 µM) | –
9 | C[C@@H](C[C@H]1CO[C@H](/C=C/C=C/C=C/c2ccc(C(F)(F)F)cc2)OC1)[C@](O)(Cn1cncn1)c1ccc(F)cc1F.O=C(O)C(=O)O | 0.125 | 0.031 | 0.125 | 0.5 | 0.125 | 2 | 0.25 | 0.25 | 0.125 | 0.5 | – | – | – | 1 | 0.5 | –
10 | C[C@@H](S[C@H]1CO[C@H](/C=C/c2ccc(C(F)(F)F)cc2)OC1)[C@](O)(Cn1cncn1)c1ccc(F)cc1F | 0.063 (≈ 0.116 µM) | 0.016 (≈ 0.0295 µM) | 0.125 (≈ 0.231 µM) | 2 (≈ 3.69 µM) | 0.031 (≈ 0.0572 µM) | 1 (≈ 1.85 µM) | 0.25 (≈ 0.462 µM) | 0.031 (≈ 0.0572 µM) | 0.016 (≈ 0.0295 µM) | 0.25 (≈ 0.462 µM) | – | – | – | 1 (≈ 1.85 µM) | 0.25 (≈ 0.462 µM) | –
